What was measured:
Format in all cases: functional
Cavia porcellus [1] = experiment: In vivo reversal activity versus ~90% block by rocuronium in guinea pig
Method in brief: (§1)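 Male Dunkin-Hartley guinea pigs (600-900 g), anaesthetized ip with pentobarbitone 10 mg/kg plus urethane 1000 mg/kg, tracheotomized and ventilated. Continuous iv rocuronium infusion (~10 nmol kg-1 min-1) was raised to a steady 85-90% block. Increasing iv doses of agent were given cumulatively. ED50 = 50% recovery versus preblock twitch, by regression. Mean ± SEM of at least two experiments, or one.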

Mus musculus [2] = organism: Mus musculus; experiment: In vitro reversal activity versus ~90% block by rocuronium in isolated mouse hemidiaphragm, expressed as % of maximum reversal at 14.4 uM conc.
Cavia porcellus [3] = experiment: In vivo reversal activity versus ~90% block by rocuronium in guinea pig, expressed as % of maximum reversal at 3.2 umol/kg conc.
Method in brief: (§2)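 Male Dunkin-Hartley guinea pigs (600-900 g) anaesthetized ip with pentobarbitone 10 mg/kg plus urethane 1000 mg/kg, tracheotomized and artificially ventilated. Continuous iv rocuronium bromide infusion (~10 nmol kg-1 min-1) raised until steady-state twitch block of 85-90%. Increasing single iv doses of reversal agent given by a separate catheter. Max reversal is peak twitch recovery versus preblock height at highest dose tested; means ± SEM, n ≥ 2 or single experiment.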

Mus musculus [4] = organism: Mus musculus; experiment: In vitro reversal activity versus ~90% block by rocuronium in isolated mouse hemidiaphragm, expressed as effective conc.
Cavia porcellus [5] = experiment: In vivo reversal activity versus ~90% block by rocuronium in guinea pig, expressed as % of maximum reversal at 2.5 umol/kg conc.; method in brief: as §2
Mus musculus [6] = organism: Mus musculus; experiment: In vitro reversal activity versus ~90% block by rocuronium in isolated mouse hemidiaphragm, expressed as % of maximum reversal at 12.6 uM conc.
Cavia porcellus [7] = experiment: In vivo reversal activity versus ~90% block by rocuronium in guinea pig, expressed as % of maximum reversal at 0.2 umol/kg conc.; method in brief: as §1
Mus musculus [8] = organism: Mus musculus; experiment: In vitro reversal activity versus ~90% block by rocuronium in isolated mouse hemidiaphragm, expressed as % of maximum reversal at 3.6 uM conc.
Cavia porcellus [9] = experiment: In vivo reversal activity versus ~90% block by rocuronium in guinea pig, expressed as % of maximum reversal at 0.6 umol/kg conc.; method in brief: as §1
Mus musculus [10] = organism: Mus musculus; experiment: In vitro reversal activity versus ~90% block by rocuronium in isolated mouse hemidiaphragm, expressed as % of maximum reversal at 5.4 uM conc.
Cavia porcellus [11] = experiment: In vivo reversal activity versus ~90% block by rocuronium in guinea pig, expressed as % of maximum reversal at 21 umol/kg conc.; method in brief: as §2
Mus musculus [12] = organism: Mus musculus; experiment: In vitro reversal activity versus ~90% block by rocuronium in isolated mouse hemidiaphragm, expressed as % of maximum reversal at 18 uM conc.
Cavia porcellus [13] = experiment: In vivo reversal activity versus ~90% block by rocuronium in guinea pig, expressed as % of maximum reversal at 30.7 umol/kg conc.; method in brief: as §2
Cavia porcellus [14] = experiment: In vivo reversal activity versus ~90% block by rocuronium in guinea pig, expressed as % of maximum reversal at 1.3 umol/kg conc.; method in brief: as §1
Mus musculus [15] = organism: Mus musculus; experiment: In vitro reversal activity versus ~90% block by rocuronium in isolated mouse hemidiaphragm, expressed as % of maximum reversal at 7.2 uM conc.
Cavia porcellus [16] = experiment: In vivo reversal activity versus ~90% block by rocuronium in guinea pig, expressed as % of maximum reversal at 25.6 umol/kg conc.; method in brief: as §2
Cavia porcellus [17] = experiment: In vivo reversal activity versus ~90% block by rocuronium in guinea pig, expressed as % of maximum reversal at 1.6 umol/kg conc.; method in brief: as §1
Mus musculus [18] = organism: Mus musculus; experiment: In vitro reversal activity versus ~90% block by rocuronium in isolated mouse hemidiaphragm, expressed as % of maximum reversal at 2.9 uM conc.
Cavia porcellus [19] = experiment: In vivo reversal activity versus ~90% block by rocuronium in guinea pig, expressed as % of maximum reversal at 1.4 umol/kg conc.; method in brief: as §1
Mus musculus [20] = organism: Mus musculus; experiment: In vitro reversal activity versus ~90% block by rocuronium in isolated mouse hemidiaphragm, expressed as % of maximum reversal at 2.2 uM conc.

| SMILES | EC50 (Mus musculus [4]) [µM] | ED50 (Cavia porcellus [1]) [µmol/kg] | further results |
| --- | --- | --- | --- |
| O=C([O-])Cc1ccc(SCC2O[C@@H]3O[C@@H]4C(CO)O[C@H](O[C@@H]5C(CO)O[C@H](O[C@@H]6C(CO)O[C@H](O[C@@H]7C(CO)O[C@H](O[C@@H]8C(CO)O[C@H](O[C@@H]9C(CO)O[C@H](O[C@@H]%10C(CO)O[C@H](O[C@H]2C(O)C3O)C(O)C%10O)C(O)C9O)C(O)C8O)C(O)C7O)C(O)C6O)C(O)C5O)C(O)C4O)cc1.[Na+] (stereo not given in full) | 34.7 | 4.55 | Max reversal (Cavia porcellus [13]): 97.1%; Max reversal (Mus musculus [12]): 45% |
| O=C([O-])c1cccc(SCC2O[C@@H]3O[C@@H]4C(CSc5cccc(C(=O)[O-])c5)O[C@H](O[C@@H]5C(CSc6cccc(C(=O)[O-])c6)O[C@H](O[C@@H]6C(CSc7cccc(C(=O)[O-])c7)O[C@H](O[C@@H]7C(CSc8cccc(C(=O)[O-])c8)O[C@H](O[C@@H]8C(CSc9cccc(C(=O)[O-])c9)O[C@H](O[C@@H]9C(CSc%10cccc(C(=O)[O-])c%10)O[C@H](O[C@@H]%10C(CSc%11cccc(C(=O)[O-])c%11)O[C@H](O[C@H]2C(O)C3O)C(O)C%10O)C(O)C9O)C(O)C8O)C(O)C7O)C(O)C6O)C(O)C5O)C(O)C4O)c1.[Na+].[Na+].[Na+].[Na+].[Na+].[Na+].[Na+].[Na+] (stereo not given in full) | 3.3 | 0.28 | Max reversal (Cavia porcellus [14]): 102%; Max reversal (Mus musculus [15]): 95.7% |
| Oc1ccc(SCC2O[C@@H]3O[C@@H]4C(CSc5ccc(O)cc5)O[C@H](O[C@@H]5C(CSc6ccc(O)cc6)O[C@H](O[C@@H]6C(CSc7ccc(O)cc7)O[C@H](O[C@@H]7C(CSc8ccc(O)cc8)O[C@H](O[C@@H]8C(CSc9ccc(O)cc9)O[C@H](O[C@@H]9C(CSc%10ccc(O)cc%10)O[C@H](O[C@@H]%10C(CSc%11ccc(O)cc%11)O[C@H](O[C@H]2C(O)C3O)C(O)C%10O)C(O)C9O)C(O)C8O)C(O)C7O)C(O)C6O)C(O)C5O)C(O)C4O)cc1 (stereo not given in full) | 4.9 | 4.1 | Max reversal (Mus musculus [2]): 93.2%; Max reversal (Cavia porcellus [16]): 79.3% |
| O=C([O-])Cc1ccc(SCC2O[C@@H]3O[C@@H]4C(CSc5ccc(CC(=O)[O-])cc5)O[C@H](O[C@@H]5C(CSc6ccc(CC(=O)[O-])cc6)O[C@H](O[C@@H]6C(CSc7ccc(CC(=O)[O-])cc7)O[C@H](O[C@@H]7C(CSc8ccc(CC(=O)[O-])cc8)O[C@H](O[C@@H]8C(CSc9ccc(CC(=O)[O-])cc9)O[C@H](O[C@@H]9C(CSc%10ccc(CC(=O)[O-])cc%10)O[C@H](O[C@@H]%10C(CSc%11ccc(CC(=O)[O-])cc%11)O[C@H](O[C@H]2C(O)C3O)C(O)C%10O)C(O)C9O)C(O)C8O)C(O)C7O)C(O)C6O)C(O)C5O)C(O)C4O)cc1.[Na+].[Na+].[Na+].[Na+].[Na+].[Na+].[Na+].[Na+] (stereo not given in full) | 1.4 | 0.14 | Max reversal (Cavia porcellus [17]): 103.8%; Max reversal (Mus musculus [18]): 98.9% |
| O=C([O-])c1ccc(SCC2O[C@@H]3O[C@@H]4C(CSc5ccc(C(=O)[O-])cc5)O[C@H](O[C@@H]5C(CSc6ccc(C(=O)[O-])cc6)O[C@H](O[C@@H]6C(CSc7ccc(C(=O)[O-])cc7)O[C@H](O[C@@H]7C(CSc8ccc(C(=O)[O-])cc8)O[C@H](O[C@@H]8C(CSc9ccc(C(=O)[O-])cc9)O[C@H](O[C@@H]9C(CSc%10ccc(C(=O)[O-])cc%10)O[C@H](O[C@@H]%10C(CSc%11ccc(C(=O)[O-])cc%11)O[C@H](O[C@H]2C(O)C3O)C(O)C%10O)C(O)C9O)C(O)C8O)C(O)C7O)C(O)C6O)C(O)C5O)C(O)C4O)cc1.[Na+].[Na+].[Na+].[Na+].[Na+].[Na+].[Na+].[Na+] (stereo not given in full) | 1 | 0.12 | Max reversal (Cavia porcellus [19]): 97.6%; Max reversal (Mus musculus [20]): 97% |

More lines, main results first:

| EC50 (Mus musculus [4]) [µM] | SMILES | ED50 (Cavia porcellus [1]) [µmol/kg] | further results |
| --- | --- | --- | --- |
| 5 | O=C([O-])CCCSCC1O[C@@H]2O[C@@H]3C(CSCCCC(=O)[O-])O[C@H](O[C@@H]4C(CSCCCC(=O)[O-])O[C@H](O[C@@H]5C(CSCCCC(=O)[O-])O[C@@H](O[C@@H]6C(CSCCCC(=O)[O-])O[C@H](O[C@@H]7C(CSCCCC(=O)[O-])O[C@H](O[C@@H]8C(CSCCCC(=O)[O-])O[C@H](O[C@H]1C(O)C2O)C(O)C8O)C(O)C7O)C(O)C6O)C(O)C5O)C(O)C4O)C(O)C3O.[Na+].[Na+].[Na+].[Na+].[Na+].[Na+].[Na+] (stereo not given in full) | 0.49 | Max reversal (Mus musculus [2]): 95.3%; Max reversal (Cavia porcellus [3]): 99.6% |
| 7 | O=C([O-])CCCCCSCC1O[C@@H]2O[C@@H]3C(CSCCCCCC(=O)[O-])O[C@H](O[C@@H]4C(CSCCCCCC(=O)[O-])O[C@H](O[C@@H]5C(CSCCCCCC(=O)[O-])O[C@H](O[C@@H]6C(CSCCCCCC(=O)[O-])O[C@H](O[C@@H]7C(CSCCCCCC(=O)[O-])O[C@H](O[C@@H]8C(CSCCCCCC(=O)[O-])O[C@H](O[C@@H]9C(CSCCCCCC(=O)[O-])O[C@H](O[C@H]1C(O)C2O)C(O)C9O)C(O)C8O)C(O)C7O)C(O)C6O)C(O)C5O)C(O)C4O)C(O)C3O.[Na+].[Na+].[Na+].[Na+].[Na+].[Na+].[Na+].[Na+] (stereo not given in full) | 0.74 | Max reversal (Cavia porcellus [5]): 78.4%; Max reversal (Mus musculus [6]): 81.7% |
| 1.8 | O=S(=O)([O-])CCCSCC1O[C@@H]2O[C@@H]3C(CSCCCS(=O)(=O)[O-])O[C@H](O[C@@H]4C(CSCCCS(=O)(=O)[O-])O[C@H](O[C@@H]5C(CSCCCS(=O)(=O)[O-])O[C@H](O[C@@H]6C(CSCCCS(=O)(=O)[O-])O[C@H](O[C@@H]7C(CSCCCS(=O)(=O)[O-])O[C@H](O[C@@H]8C(CSCCCS(=O)(=O)[O-])O[C@H](O[C@@H]9C(CSCCCS(=O)(=O)[O-])O[C@H](O[C@H]1C(O)C2O)C(O)C9O)C(O)C8O)C(O)C7O)C(O)C6O)C(O)C5O)C(O)C4O)C(O)C3O.[Na+].[Na+].[Na+].[Na+].[Na+].[Na+].[Na+].[Na+] (stereo not given in full) | 0.07 | Max reversal (Cavia porcellus [7]): 98.6%; Max reversal (Mus musculus [8]): 99.3% |
| 1.08 | O=C([O-])CCC(=O)NCCSCC1O[C@@H]2O[C@@H]3C(CSCCNC(=O)CCC(=O)[O-])O[C@H](O[C@@H]4C(CSCCNC(=O)CCC(=O)[O-])O[C@H](O[C@@H]5C(CSCCNC(=O)CCC(=O)[O-])O[C@H](O[C@@H]6C(CSCCNC(=O)CCC(=O)[O-])O[C@H](O[C@@H]7C(CSCCNC(=O)CCC(=O)[O-])O[C@H](O[C@@H]8C(CSCCNC(=O)CCC(=O)[O-])O[C@H](O[C@@H]9C(CSCCNC(=O)CCC(=O)[O-])O[C@H](O[C@H]1C(O)C2O)C(O)C9O)C(O)C8O)C(O)C7O)C(O)C6O)C(O)C5O)C(O)C4O)C(O)C3O.[Na+].[Na+].[Na+].[Na+].[Na+].[Na+].[Na+].[Na+] (stereo not given in full) | 0.07 | Max reversal (Cavia porcellus [9]): 107.1%; Max reversal (Mus musculus [10]): 99.4% |
| > 18 | O=C([O-])CSCC1O[C@@H]2O[C@@H]3C(CSCC(=O)[O-])O[C@H](O[C@@H]4C(CSCC(=O)[O-])O[C@H](O[C@@H]5C(CSCC(=O)[O-])O[C@H](O[C@@H]6C(CSCC(=O)[O-])O[C@H](O[C@@H]7C(CSCC(=O)[O-])O[C@H](O[C@H]1C(O)C2O)C(O)C7O)C(O)C6O)C(O)C5O)C(O)C4O)C(O)C3O.[Na+].[Na+].[Na+].[Na+].[Na+].[Na+] (stereo not given in full) | > 21 | Max reversal (Cavia porcellus [11]): 3.6%; Max reversal (Mus musculus [12]): 22.8% |

Source: ChEMBL document CHEMBL1135836, “Cyclodextrin-derived host molecules as reversal agents for the neuromuscular blocker rocuronium bromide: synthesis and structure-activity relationships” (J Med Chem, 2002)
